The nature of data set [1]: Hydrolysis of the C-15 acetoxy group of AF to AJ. The class given is physicochemical. Particulars: serum in vitro.
The conditions of data set [2]: human, microsomes.
Data set [3] has as its system SCC-4 xenografts. Kind of data set: Antitumor efficacy of intratumorally administered taccalonolides. The format is in vivo. To be noted: intratumoral.
Data set [4] deals with murine xenograft models of breast cancer. To be noted: systemic i.p. injection ref 23, 25; cited from earlier work.
Data set [5] in a line: In vivo pharmacokinetic assessment in mice, plasma LC-MS. Particulars: 300 µg IV, mouse plasma. A digest of the protocol:
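Female athymic nude mice, 6–7 weeks, got a single 300 µg tail-vein bolus in 100 µL PBS/5% ethanol. Blood was taken by cardiac puncture under CO2 anaesthesia pre-dose, at end of infusion, 0.25, 0.5, 1 and 2 h (3–5 mice/time point). EDTA plasma (1,200 rcf, 10 min), 100 µL extracted into 1 mL cold ethyl acetate. Quantified against 1/X2-weighted linear calibration. Non-compartmental AUC by linear trapezoid, extrapolated to infinity.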

For the compound `CC(=O)O[C@@H]1[C@H]2[C@H]3[C@H]([C@H](OC(C)=O)[C@H](OC(C)=O)[C@]2(C)[C@H]2[C@H](C)[C@H]4O[C@]45OC(=O)[C@@](C)(O)[C@]5(C)[C@H]12)[C@]1(C)[C@H](C[C@@H]2O[C@@H]2[C@@H]1OC(C)=O)C(=O)[C@@H]3O` [taccalonolide AF], in data set [1], the “hydrolysis of the C-15 acetoxy group” value is given as “observed”. In data set [2] (pH 7.4), this compound gave an NADPH-free intrinsic clearance of 0 µL/min/mg. Moreover, the “weight loss or other toxicities” value in data set [3] (two 40 µg injections on days 0 and 3) is on record as “no associated weight loss or other toxicities”. Also, the “antitumor efficacy on systemic administration” value in data set [4] is “demonstrated antitumor efficacy”.
On to `CC(=O)O[C@H]1[C@H]2[C@H]([C@@H]3[C@@H](O)[C@@H]4[C@H]([C@H](C)[C@H]5O[C@]56OC(=O)[C@@](C)(O)[C@]46C)[C@@]3(C)[C@H]1OC(C)=O)[C@@H](O)C(=O)[C@H]1C[C@@H]3O[C@@H]3[C@H](OC(C)=O)[C@]21C` [taccalonolide AJ], for which, in data set [5], the “drug in the plasma 120 min after injection” value was “no drug detectable”. Also, the “effect on tumor growth” value was “no inhibition of tumor growth” in data set [3] (20 µg total dose); “robust and prolonged inhibition of tumor growth” in data set [3] (80 µg total dose, over the course of the trial). The “antitumor efficacy on systemic administration” value in data set [4] is on record as “no evidence of antitumor efficacy”.
Take `CC(=O)CC(c1ccccc1)c1c(O)c2ccccc2oc1=O` (centres unmarked) [warfarin]: the “rate of clearance (microsomal intrinsic clearance)” value in data set [2] is reported as “no clearance”. Moreover, in data set [2] (pH 7.4), the NADPH-dependent intrinsic clearance came out at 0 µL/min/mg and the NADPH-free intrinsic clearance worked out at 0 µL/min/mg.

(Values after article PMC5553283 (Journal of natural products, 2017).)
